For 31 molecules, IC50 and Activity results are on record in ChEMBL document CHEMBL5344479, “N-Arylsulfonamide-based adenosine analogues to target RNA cap N7-methyltransferase nsp14 of SARS-CoV-2” (RSC Med Chem, 2024).

Assay [1] deals with Replicase polyprotein 1ab (Severe acute respiratory syndrome coronavirus 2, UniProt P0DTD1). Kind of assay: Inhibition of N-terminal hexa-histidine tagged recombinant SARS-CoV-2 nsp14 RNA cap N7-methyltransferase activity expressed in Escherichia coli C2566 using GpppAC4 synthetic RNA and [3H]-SAM as substrate incubated for 30 mins by filter binding assay based liquid scintillation counter analysis.

Assay [2] concerns the target Replicase polyprotein 1ab (Severe acute respiratory syndrome coronavirus 2) (UniProt P0DTD1). Kind of assay: Inhibition of N-terminal hexa-histidine tagged recombinant SARS-CoV-2 nsp14 RNA cap N7-methyltransferase activity expressed in Escherichia coli C2566 assessed as residual enzyme activity using GpppAC4 synthetic RNA and [3H]-SAM as substrate at 50 uM incubated for 30 mins by filter binding assay based liquid scintillation counter analysis relative to control. The procedure, abridged: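 Recombinant nsp14 (10 nM), purified by cobalt IMAC and size exclusion, was premixed with compound at 50 µM (2.5% final DMSO). Then 0.7 µM GpppAC4 RNA, 1.9 µM SAM and 0.1 µM 3H-SAM were added in 40 mM Tris-HCl pH 8.0, 1 mM DTT, 1 mM MgCl2. After 30 min at 30 °C, reactions were stopped by 10-fold ice-cold water dilution, DEAE-filtered, washed and scintillation-counted.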

With `Cc1ccc(S(=O)(=O)NCCSC[C@H]2O[C@@H](n3cnc4c(N)ncnc43)[C@H](O)[C@@H]2O)cc1`, in assay [1], the IC50 was 2.2 µM. In addition, in assay [2], the Activity came to 10%.

On to `N#Cc1ccc(S(=O)(=O)NCCSC[C@H]2O[C@@H](n3cnc4c(N)ncnc43)[C@H](O)[C@@H]2O)cc1`, for which the IC50 in assay [1] came out at 15.6 µM. Further, the Activity in assay [2] was found to be 21%.

As for `CCN(CCNS(=O)(=O)c1ccc(C)cc1)C[C@H]1O[C@@H](n2cnc3c(N)ncnc32)[C@H](O)[C@@H]1O`, the Activity in assay [2] is 66%.

In the case of `Nc1ncnc2c1ncn2[C@@H]1O[C@H](CS(=O)(=O)CCNS(=O)(=O)c2ccc(C(F)(F)F)cc2)[C@@H](O)[C@H]1O`, the half-maximal inhibitory concentration (IC50) in assay [1] was found to be 38.4 µM. In addition, in assay [2], the Activity came out at 37%.

For `CCN(Cc1cn(C[C@H]2O[C@@H](n3cnc4c(N)ncnc43)[C@H](O)[C@@H]2O)nn1)S(=O)(=O)c1ccc(F)cc1`, the Activity in assay [2] stood at 93%.

In the case of `Nc1ncnc2c1ncn2[C@@H]1O[C@H](Cn2cc(CNS(=O)(=O)c3ccc(C(F)(F)F)cc3)nn2)[C@@H](O)[C@H]1O`, the Activity in assay [2] was determined as 81%.

Regarding `Cc1cccc(S(=O)(=O)NCc2cn(C[C@H]3O[C@@H](n4cnc5c(N)ncnc54)[C@H](O)[C@@H]3O)nn2)c1`, the Activity in assay [2] was 82%.

`CCN(Cc1cn(C[C@H]2O[C@@H](n3cnc4c(N)ncnc43)[C@H](O)[C@@H]2O)nn1)S(=O)(=O)c1ccccc1`: the Activity in assay [2] was 84%.

In the case of `CCN(CCNS(=O)(=O)c1ccc(C(F)(F)F)cc1)C[C@H]1O[C@@H](n2cnc3c(N)ncnc32)[C@H](O)[C@@H]1O`, the Activity in assay [2] is 83%.

On to `CCN(Cc1cn(C[C@H]2O[C@@H](n3cnc4c(N)ncnc43)[C@H](O)[C@@H]2O)nn1)S(=O)(=O)c1ccc(OC)cc1`, for which the Activity in assay [2] is 60%.

For `COc1ccc(S(=O)(=O)NCc2cn(C[C@H]3O[C@@H](n4cnc5c(N)ncnc54)[C@H](O)[C@@H]3O)nn2)cc1`, the Activity in assay [2] was 63%.

For the molecule `Cc1ccc(S(=O)(=O)NCc2cn(C[C@H]3O[C@@H](n4cnc5c(N)ncnc54)[C@H](O)[C@@H]3O)nn2)cc1`, the Activity in assay [2] worked out at 50%.

Consider `Nc1ncnc2c1ncn2[C@@H]1O[C@H](CSCCNS(=O)(=O)c2ccc([N+](=O)[O-])cc2)[C@@H](O)[C@H]1O`, for which, in assay [1], the IC50 was 4.7 µM. Also, the Activity in assay [2] came to 9%.

In the case of `Nc1ncnc2c1ncn2[C@@H]1O[C@H](CS(=O)(=O)CCNS(=O)(=O)c2ccc([N+](=O)[O-])cc2)[C@@H](O)[C@H]1O`, the IC50 in assay [1] was determined as 27.4 µM. For the same molecule, the Activity in assay [2] worked out at 27%.

For the molecule `Nc1ncnc2c1ncn2[C@@H]1O[C@H](CSCCNS(=O)(=O)c2ccc(Cl)cc2[N+](=O)[O-])[C@@H](O)[C@H]1O`, the IC50 in assay [1] came out at 0.9 µM. In addition, the Activity in assay [2] stood at 2%.

With `CCN(CCNS(=O)(=O)c1ccc([N+](=O)[O-])cc1)C[C@H]1O[C@@H](n2cnc3c(N)ncnc32)[C@H](O)[C@@H]1O`, the Activity in assay [2] turned out to be 57%.

As for `N#Cc1ccc(S(=O)(=O)NCCS(=O)(=O)C[C@H]2O[C@@H](n3cnc4c(N)ncnc43)[C@H](O)[C@@H]2O)cc1`, the IC50 in assay [1] was determined as 52.4 µM. In addition, the Activity in assay [2] was 42%.

For the molecule `CCN(Cc1cn(C[C@H]2O[C@@H](n3cnc4c(N)ncnc43)[C@H](O)[C@@H]2O)nn1)S(=O)(=O)c1ccc(C(F)(F)F)cc1`, in assay [2], the Activity is 47%.

Take `COc1ccc(S(=O)(=O)NCCSC[C@H]2O[C@@H](n3cnc4c(N)ncnc43)[C@H](O)[C@@H]2O)c([N+](=O)[O-])c1`: in assay [1], the IC50 was 0.9 µM. In assay [2], the Activity is 0%.

For `Nc1ncnc2c1ncn2[C@@H]1O[C@H](CSCCNS(=O)(=O)c2ccc(C(F)(F)F)cc2)[C@@H](O)[C@H]1O`, the concentration for half-maximal inhibition (IC50) in assay [1] was found to be 7.3 µM. In addition, the Activity in assay [2] came out at 7%.

As to `Nc1ncnc2c1ncn2[C@@H]1O[C@H](CSCCNS(=O)(=O)c2ccccc2)[C@@H](O)[C@H]1O`, in assay [1], the IC50 was determined as 4.6 µM. The Activity in assay [2] turned out to be 13%.

Take `CCN(CCNS(=O)(=O)c1ccccc1)C[C@H]1O[C@@H](n2cnc3c(N)ncnc32)[C@H](O)[C@@H]1O`: the Activity in assay [2] turned out to be 87%.

`Nc1ncnc2c1ncn2[C@@H]1O[C@H](Cn2cc(CNS(=O)(=O)c3ccccc3)nn2)[C@@H](O)[C@H]1O`: the Activity in assay [2] came to 59%.

In the case of `CCN(CCNS(=O)(=O)c1ccc(C#N)cc1)C[C@H]1O[C@@H](n2cnc3c(N)ncnc32)[C@H](O)[C@@H]1O`, in assay [2], the Activity was determined as 67%.

For the molecule `Nc1ncnc2c1ncn2[C@@H]1O[C@H](Cn2cc(CNS(=O)(=O)c3ccc(F)cc3)nn2)[C@@H](O)[C@H]1O`, in assay [2], the Activity was 91%.

With `Cc1ccc(S(=O)(=O)NCCS(=O)(=O)C[C@H]2O[C@@H](n3cnc4c(N)ncnc43)[C@H](O)[C@@H]2O)cc1`, in assay [1], the IC50 came out at 49 µM. In assay [2], the Activity was 38%.

Consider `Nc1ncnc2c1ncn2[C@@H]1O[C@H](Cn2cc(CNS(=O)(=O)c3ccc(Cl)cc3)nn2)[C@@H](O)[C@H]1O`, for which the Activity in assay [2] was determined as 72%.

In the case of `CCN(Cc1cn(C[C@H]2O[C@@H](n3cnc4c(N)ncnc43)[C@H](O)[C@@H]2O)nn1)S(=O)(=O)c1ccc(C)cc1`, the Activity in assay [2] amounted to 59%.

`Nc1ncnc2c1ncn2[C@@H]1O[C@H](CS(=O)(=O)CCNS(=O)(=O)c2ccccc2)[C@@H](O)[C@H]1O`: the IC50 in assay [1] stood at 23.3 µM. Moreover, the Activity in assay [2] amounted to 48%.

As to `Nc1ncnc2c1ncn2[C@@H]1O[C@H](CSCCNS(=O)(=O)c2ccccc2[N+](=O)[O-])[C@@H](O)[C@H]1O`, in assay [1], the IC50 was determined as 2.04 µM. Further, the Activity in assay [2] is 0%.

`CCN(Cc1cn(C[C@H]2O[C@@H](n3cnc4c(N)ncnc43)[C@H](O)[C@@H]2O)nn1)S(=O)(=O)c1ccc(Cl)cc1`: the Activity in assay [2] stood at 69%.

What is called IC50 is the concentration needed to halve the response being measured.
